Laboratory results taken from ChEMBL document CHEMBL1141591, “Lipophilic modifications to dinucleoside polyphosphates and nucleotides that confer antagonist properties at the platelet P2Y12 receptor” (J Med Chem, 2008).
The source made the active and inactive calls. The calls are words filed in the database; no cut-off is given here.

Experiments:
Format in all cases: functional, cell-based
[1] = molecular target: P2Y purinoceptor 6 (Homo sapiens, UniProt Q15077); assay: Agonist activity at P2Y6 receptor expressed in human 1321 cells at 100 uM by calcium mobilization assay
P2Y purinoceptor 6, sequence (Q15077 whole entry): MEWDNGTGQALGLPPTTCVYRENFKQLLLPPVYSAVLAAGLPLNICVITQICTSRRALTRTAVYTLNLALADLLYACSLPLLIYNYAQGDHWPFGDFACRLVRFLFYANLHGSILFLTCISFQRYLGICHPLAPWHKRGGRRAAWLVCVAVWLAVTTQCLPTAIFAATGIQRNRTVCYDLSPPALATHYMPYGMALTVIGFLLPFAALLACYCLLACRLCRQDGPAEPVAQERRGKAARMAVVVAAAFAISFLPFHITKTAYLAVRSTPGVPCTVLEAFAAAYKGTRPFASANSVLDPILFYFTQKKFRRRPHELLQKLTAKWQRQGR
How it was run: (§1)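 1321N1 human astrocytoma cells expressing the recombinant receptor were loaded with Fluo-3 AM (2.5 µM final) for 60 min at 25 °C. Assay buffer: KCl 10, NaCl 118, CaCl2 2.5, MgCl2 1, HEPES 20, glucose 10 mM, pH 7.4. Cells were washed and then stimulated with compound. Intracellular calcium was read as the change in fluorescence (FLIPR). Values are EC50 in µM. SR means 5–20% of maximal response at the top concentration, usually 100 µM. NR means no response.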

[2] = molecular target: P2Y purinoceptor 2 (Homo sapiens, UniProt P41231); assay: Agonist activity at P2Y2 receptor expressed in human 1321 cells at 100 uM by calcium mobilization assay; how it was run: as §1
P2Y purinoceptor 2, sequence (P41231 whole entry): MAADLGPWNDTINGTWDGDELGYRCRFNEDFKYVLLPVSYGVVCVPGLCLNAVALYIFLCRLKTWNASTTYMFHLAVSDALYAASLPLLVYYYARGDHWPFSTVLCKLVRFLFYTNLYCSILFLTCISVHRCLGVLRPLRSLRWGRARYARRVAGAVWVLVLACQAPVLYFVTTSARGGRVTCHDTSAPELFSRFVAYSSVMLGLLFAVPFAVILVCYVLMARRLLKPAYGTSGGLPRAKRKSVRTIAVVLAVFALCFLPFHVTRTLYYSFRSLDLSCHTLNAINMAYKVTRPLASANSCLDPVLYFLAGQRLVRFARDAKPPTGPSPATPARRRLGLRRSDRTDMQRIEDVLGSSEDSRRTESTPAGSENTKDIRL

[3] = molecular target: P2Y purinoceptor 1 (Homo sapiens, UniProt P47900); assay: Agonist activity at human recombinant P2Y1 receptor expressed in human 1321 cells at 100 uM by calcium mobilization assay; how it was run: as §1
P2Y purinoceptor 1, sequence (P47900 whole entry): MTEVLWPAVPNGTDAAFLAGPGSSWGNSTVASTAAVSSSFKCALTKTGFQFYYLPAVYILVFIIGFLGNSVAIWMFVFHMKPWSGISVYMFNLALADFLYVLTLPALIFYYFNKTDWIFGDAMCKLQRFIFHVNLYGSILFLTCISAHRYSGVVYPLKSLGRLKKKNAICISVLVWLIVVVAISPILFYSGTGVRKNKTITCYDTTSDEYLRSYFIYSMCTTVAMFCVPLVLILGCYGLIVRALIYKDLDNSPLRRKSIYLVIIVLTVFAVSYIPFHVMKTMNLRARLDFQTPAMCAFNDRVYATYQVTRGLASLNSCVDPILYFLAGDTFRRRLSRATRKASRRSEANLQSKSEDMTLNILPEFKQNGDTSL

[4] = molecular target: P2Y purinoceptor 4 (Homo sapiens) (UniProt P51582); assay: Agonist activity at P2Y4 receptor expressed in human 1321 cells at 100 uM by calcium mobilization assay
P2Y purinoceptor 4 (Homo sapiens), sequence (P51582 whole entry): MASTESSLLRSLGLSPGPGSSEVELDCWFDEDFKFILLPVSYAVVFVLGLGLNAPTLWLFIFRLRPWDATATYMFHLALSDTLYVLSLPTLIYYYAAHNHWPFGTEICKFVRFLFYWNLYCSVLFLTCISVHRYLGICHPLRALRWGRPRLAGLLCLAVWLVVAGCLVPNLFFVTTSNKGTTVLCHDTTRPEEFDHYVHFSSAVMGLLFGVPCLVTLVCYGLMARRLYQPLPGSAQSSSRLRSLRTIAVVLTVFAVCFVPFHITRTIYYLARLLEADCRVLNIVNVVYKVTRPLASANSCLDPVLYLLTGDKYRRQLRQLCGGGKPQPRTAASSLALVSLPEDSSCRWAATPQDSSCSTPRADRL

Row | SMILES | Activity [1] | Activity [2] | Activity [3] | Activity [4]
1 | O=C(Nc1ccccc1)Nc1ncnc2c1ncn2[C@@H]1O[C@H](COP(=O)(O)O)[C@H]2OC(Cc3ccccc3)O[C@H]21 (stereo partly specified) | inactive | inactive | inactive | inactive
2 | O=C(Nc1ccccc1)Nc1ncnc2c1ncn2[C@@H]1O[C@H](COP(=O)(O)O)[C@@H](O)[C@H]1O | inactive | inactive | inactive | inactive
3 | O=C(Nc1ccccc1)Nc1ncnc2c1ncn2[C@@H]1O[C@H](COP(=O)(O)O)C2OC(/C=C/c3ccccc3)OC21 (single isomer, unassigned) | inactive | inactive | inactive | inactive
4 | CCCCCCNC(=O)Nc1ncnc2c1ncn2[C@@H]1O[C@H](COP(=O)(O)O)C2OC(C#Cc3ccccc3)OC21 (single isomer, unassigned) | inactive | inactive | inactive | inactive
5 | CCNC(=O)Nc1ncnc2c1ncn2[C@@H]1O[C@H](COP(=O)(O)O)C2OC(/C=C/c3ccccc3)OC21 (single isomer, unassigned) | inactive | inactive | inactive | inactive
6 | CCCCCCNC(=O)Nc1ncnc2c1ncn2[C@@H]1O[C@H](COP(=O)(O)O)C2OC(/C=C/c3ccccc3)OC21 (single isomer, unassigned) | inactive | inactive | inactive | inactive
7 | CCCCCCNC(=O)Nc1ncnc2c1ncn2[C@@H]1O[C@H](COP(=O)(O)O)[C@H]2OC(Cc3ccccc3)O[C@H]21 (stereo partly specified) | inactive | inactive | inactive | inactive
8 | O=C(Nc1ccccc1)Nc1ncnc2c1ncn2[C@@H]1O[C@H](COP(=O)(O)O)C2OC(C#Cc3ccccc3)OC21 (single isomer, unassigned) | inactive | inactive | inactive | inactive

Now from value to molecule:

Row | Activity [1] | Activity [2] | Activity [3] | Activity [4] | SMILES
9 | inactive | inactive | inactive | inactive | CCNC(=O)Nc1ncnc2c1ncn2[C@@H]1O[C@H](COP(=O)(O)O)[C@H]2OC(Cc3ccccc3)O[C@H]21 (stereo partly specified)
10 | inactive | inactive | inactive | inactive | O=C(Nc1ncnc2c1ncn2[C@@H]1O[C@H](COP(=O)(O)O)C2OC(Cc3ccccc3)OC21)NC1CCCC1 (single isomer, unassigned)
11 | inactive | inactive | inactive | inactive | CCNC(=O)Nc1ncnc2c1ncn2[C@@H]1O[C@H](COP(=O)(O)O)[C@H]2OC(c3ccccc3)O[C@H]21 (stereo partly specified)
12 | inactive | inactive | inactive | inactive | CCNC(=O)Nc1ncnc2c1ncn2[C@@H]1O[C@H](COP(=O)(O)O)C2O[C@H](/C=C/c3ccccc3)OC21 (single isomer, unassigned)
13 | inactive | inactive | inactive | inactive | Nc1ncnc2c1ncn2[C@@H]1O[C@H](COP(=O)(O)O)[C@H]2OC(/C=C/c3ccccc3)O[C@H]21 (stereo partly specified)
14 | inactive | inactive | inactive | inactive | Nc1ncnc2c1ncn2[C@@H]1O[C@H](COP(=O)(O)O)[C@H]2OC(C#Cc3ccccc3)O[C@H]21 (stereo partly specified)
